In ChEMBL document CHEMBL3632581, “Dimers of Melampomagnolide B Exhibit Potent Anticancer Activity against Hematological and Solid Tumor Cells” (J Med Chem, 2015):

Tests used:
CCRF-CEM = assay: Cytotoxicity against human CCRF-CEM cells after 48 hrs by SRB assay; type: functional
How it was run: (§1)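 NCI-60 five-dose screen at 10−8 to 10−4 M. Cells were plated at 5,000–40,000/well in RPMI 1640 with 5% FBS and 2 mM L-glutamine, then preincubated 24 h, and time-zero plates were TCA-fixed. Compound was added from DMSO stocks and exposed 48 h at 37 °C. Cells were TCA-fixed, SRB-stained, and read at 515 nm. LC50 is the concentration halving the cell population through cell death.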

UACC-62 = assay: Cytotoxicity against human UACC62 cells after 48 hrs by SRB assay; type: functional; conditions: UACC-62, 48 h
How it was run: (§2)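 NCI-60 screen: cells grown in RPMI 1640 with 5% FBS and 2 mM L-glutamine, plated at 5,000–40,000 cells/well by doubling time, and preincubated 24 h at 37 °C before drug. Drug was diluted from DMSO stock and given at five concentrations, 10−4 to 10−8 M, for 48 h. Cells fixed with cold TCA, SRB stained, OD read at 515 nm against time-zero and vehicle plates. LC50 taken as the concentration that halves cell population through cell death.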

OVCAR-4 = assay: Cytotoxicity against human OVCAR4 cells after 48 hrs by SRB assay; type: functional; conditions: OVCAR-4, 48 h; how it was run: as §1
[1] = Potency index, ratio of parthenolide EC50 to compound EC50 for human M9-ENL1 cells; type: functional
[2] = Antileukemic activity against human AML01 cells after 24 hrs by annexin V/7-AAD staining-based flow cytometric analysis; type: functional, cell-based
How it was run: (§3)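 Primary AML specimens from consenting donors, isolated by Ficoll-Paque gradient and sometimes cryopreserved. Cells were held 1 h in serum-free IMDM with 20% BIT 9500, LDL and β-mercaptoethanol before drug (DMSO stock diluted in PBS, ≤0.5% DMSO final). Exposure was 24 h over 0.5-10 μM. Annexin V/7-AAD double-negative cells, normalized to vehicle, gave the EC50. Run in triplicate.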

SF-295 = assay: Cytotoxicity against human SF295 cells after 48 hrs by SRB assay; type: functional; conditions: SF-295, 48 h; how it was run: as §1
COLO 205 = assay: Cytotoxicity against human COLO205 cells after 48 hrs by SRB assay; type: functional; conditions: COLO 205, 48 h; how it was run: as §1
TK-10 = assay: Cytotoxicity against human TK10 cells after 48 hrs by SRB assay; type: functional; conditions: TK-10, 48 h; how it was run: as §2
ACHN = assay: Cytotoxicity against human ACHN cells after 48 hrs by SRB assay; type: functional; how it was run: as §1
PC-3 = assay: Cytotoxicity against human PC3 cells after 48 hrs by SRB assay; type: functional; conditions: PC-3, 48 h; how it was run: as §1
786-0 = assay: Cytotoxicity against human 786-0 cells after 48 hrs by SRB assay; type: functional; conditions: 786-0, 48 h; how it was run: as §1
SK-MEL-2 = assay: Cytotoxicity against human SK-MEL-2 cells after 48 hrs by SRB assay; type: functional; conditions: SK-MEL-2, 48 h; how it was run: as §1
SK-OV-3 = assay: Cytotoxicity against human SKOV3 cells after 48 hrs by SRB assay; type: functional; conditions: SK-OV-3, 48 h; how it was run: as §1
A498 = assay: Cytotoxicity against human A498 cells after 48 hrs by SRB assay; type: functional; conditions: A498, 48 h; how it was run: as §1
M14 = assay: Cytotoxicity against human M14 cells after 48 hrs by SRB assay; type: functional; conditions: M14, 48 h; how it was run: as §1
SN12C = assay: Cytotoxicity against human SN12C cells after 48 hrs by SRB assay; type: functional; how it was run: as §1
Malme-3M = assay: Cytotoxicity against human MALME-3M cells after 48 hrs by SRB assay; type: functional; how it was run: as §1
HCC 2998 = assay: Cytotoxicity against human HCC2998 cells after 48 hrs by SRB assay; type: functional; conditions: HCC 2998, 48 h; how it was run: as §1
KM12 = assay: Cytotoxicity against human KM12 cells after 48 hrs by SRB assay; type: functional; conditions: KM12, 48 h; how it was run: as §1
OVCAR-8 = assay: Cytotoxicity against human OVCAR8 cells after 48 hrs by SRB assay; type: functional; conditions: OVCAR-8, 48 h; how it was run: as §1
K562 = assay: Cytotoxicity against human K562 cells after 48 hrs by SRB assay; type: functional; conditions: K562, 48 h; how it was run: as §1
SW-620 = assay: Cytotoxicity against human SW620 cells after 48 hrs by SRB assay; type: functional; conditions: SW-620, 48 h; how it was run: as §2
[3] = Antileukemic activity against human AML05 cells after 24 hrs by annexin V/7-AAD staining-based flow cytometric analysis; type: functional, cell-based; how it was run: as §3
SR = assay: Cytotoxicity against human SR cells after 48 hrs by SRB assay; type: functional; how it was run: as §2
OVCAR-5 = assay: Cytotoxicity against human OVCAR5 cells after 48 hrs by SRB assay; type: functional; conditions: OVCAR-5, 48 h; how it was run: as §1
SNB-75 = assay: Cytotoxicity against human SNB75 cells after 48 hrs by SRB assay; type: functional; conditions: SNB-75, 48 h; how it was run: as §1
HCT-15 = assay: Cytotoxicity against human HCT15 cells after 48 hrs by SRB assay; type: functional; conditions: HCT-15, 48 h; how it was run: as §1
UO-31 = assay: Cytotoxicity against human UO31 cells after 48 hrs by SRB assay; type: functional; conditions: UO-31, 48 h; how it was run: as §2
LOX IMVI = assay: Cytotoxicity against human LOXIMVI cells after 48 hrs by SRB assay; type: functional; how it was run: as §1
NCI-H23 = assay: Cytotoxicity against human NCI-H23 cells after 48 hrs by SRB assay; type: functional; conditions: NCI-H23, 48 h; how it was run: as §1
RXF 393 = assay: Cytotoxicity against human RXF393 cells after 48 hrs by SRB assay; type: functional; conditions: RXF 393, 48 h; how it was run: as §1
MDA-MB-468 = assay: Cytotoxicity against human MDA-MB-468 cells after 48 hrs by SRB assay; type: functional; conditions: MDA-MB-468, 48 h; how it was run: as §1
SF-268 = assay: Cytotoxicity against human SF268 cells after 48 hrs by SRB assay; type: functional; conditions: SF-268, 48 h; how it was run: as §1
MOLT-4 = assay: Cytotoxicity against human MOLT4 cells after 48 hrs by SRB assay; type: functional; conditions: MOLT-4, 48 h; how it was run: as §1
UACC-257 = assay: Cytotoxicity against human UACC257 cells after 48 hrs by SRB assay; type: functional; conditions: UACC-257, 48 h; how it was run: as §2
[4] = read-out: LC50 (the source's name)

For `C=C1C(=O)O[C@H]2[C@H]1CC/C(COC(=O)NCCCCCNC(=O)OC/C1=C/CC[C@@]3(C)O[C@H]3[C@H]3OC(=O)C(=C)[C@@H]3CC1)=C\CC[C@@]1(C)O[C@@H]21`, the GI50 (CCRF-CEM) was 0.28 µM, the CC50 (CCRF-CEM; [4]) was over 100 µM and the GI50 (UACC-62) was 1.41 µM. The CC50 (UACC-62; [4]) was 7.04 µM, the GI50 (OVCAR-4) was 2.72 µM and the CC50 (OVCAR-4; [4]) was 41.9 µM. The “Ratio EC50” value [1] was 2, the EC50 [2] was 1.6 µM and the GI50 (SF-295) was 11.1 µM. The CC50 (SF-295; [4]) was 65.2 µM, the GI50 (COLO 205) was 0.52 µM and the CC50 (COLO 205; [4]) was 7.97 µM. For the same compound, the GI50 (TK-10) was 1.82 µM, the CC50 (TK-10; [4]) was 11.8 µM and the GI50 (ACHN) was 3.05 µM. For the same compound, the CC50 (ACHN; [4]) was 35.4 µM, the GI50 (PC-3) was 3.79 µM and the LC50 (concentration killing half the cell population) (PC-3) was 49.4 µM. It also gave a GI50 (786-0) of 1.57 µM, a CC50 (786-0; [4]) of 6.39 µM and a GI50 (SK-MEL-2) of 2.01 µM. It also gave a CC50 (SK-MEL-2; [4]) of 7.81 µM, a GI50 (SK-OV-3) of 5.99 µM and a CC50 (SK-OV-3; [4]) of 49.9 µM. The GI50 (A498) was 6.24 µM, the CC50 (A498; [4]) was 47.5 µM and the GI50 (M14) was 1.71 µM. It also gave a CC50 (M14; [4]) of 8.2 µM, a GI50 (SN12C) of 2.49 µM and a CC50 (SN12C; [4]) of 45.5 µM. The GI50 (Malme-3M) was 2.06 µM, the CC50 (Malme-3M; [4]) was 27.3 µM and the GI50 (HCC 2998) was 6.71 µM. It also gave a CC50 (HCC 2998; [4]) of 53.9 µM, a GI50 (KM12) of 6.53 µM and a CC50 (KM12; [4]) of 54.2 µM. The GI50 (OVCAR-8) was 3.27 µM, the CC50 (OVCAR-8; [4]) was 61 µM and the GI50 (K562) was 0.56 µM. The CC50 (K562; [4]) was over 100 µM, the GI50 (SW-620) was 0.43 µM and the CC50 (SW-620; [4]) was 5.14 µM. For the same compound, the EC50 [3] was 1.6 µM, the GI50 (SR) was 0.38 µM and the CC50 (SR; [4]) was over 100 µM. For the same compound, the GI50 (OVCAR-5) was 1.67 µM, the CC50 (OVCAR-5; [4]) was 7.47 µM and the GI50 (SNB-75) was 2.2 µM. It also gave a CC50 (SNB-75; [4]) of 33.8 µM, a GI50 (HCT-15) of 6.18 µM and a CC50 (HCT-15; [4]) of 49.8 µM. For the same compound, the GI50 (UO-31) was 8.9 µM, the CC50 (UO-31; [4]) was 52.3 µM and the GI50 (LOX IMVI) was 0.46 µM. It also gave a CC50 (LOX IMVI; [4]) of 5.82 µM, a GI50 (NCI-H23) of 2.66 µM and a CC50 (NCI-H23; [4]) of 45.5 µM. It also gave a GI50 (RXF 393) of 0.85 µM, a CC50 (RXF 393; [4]) of 6.35 µM and a GI50 (MDA-MB-468) of 1.06 µM. It also gave an LC50 (MDA-MB-468) of 24.7 µM, a GI50 (SF-268) of 3.08 µM and a CC50 (SF-268; [4]) of 42.3 µM. For the same compound, the GI50 (MOLT-4) was 1.48 µM, the CC50 (MOLT-4; [4]) was over 100 µM and the GI50 (UACC-257) was 2.07 µM. For the same compound, the CC50 (UACC-257; [4]) was 42.4 µM.
